Measured values as given in paper PMC6904115 (Neuropharmacology, 2019).
“Also recorded” adds a separate entry of the source.

How the values were obtained:
Y1 receptor [1] = target: T1, Y1 receptor (Rattus norvegicus, UniProt P21555); test: Y1 receptor internalization; format: cell-based; details: for Y1 receptor internalization / NPY release by chemical stimulus, summary: spinal cord slices
T1 sequence (P21555 1-382): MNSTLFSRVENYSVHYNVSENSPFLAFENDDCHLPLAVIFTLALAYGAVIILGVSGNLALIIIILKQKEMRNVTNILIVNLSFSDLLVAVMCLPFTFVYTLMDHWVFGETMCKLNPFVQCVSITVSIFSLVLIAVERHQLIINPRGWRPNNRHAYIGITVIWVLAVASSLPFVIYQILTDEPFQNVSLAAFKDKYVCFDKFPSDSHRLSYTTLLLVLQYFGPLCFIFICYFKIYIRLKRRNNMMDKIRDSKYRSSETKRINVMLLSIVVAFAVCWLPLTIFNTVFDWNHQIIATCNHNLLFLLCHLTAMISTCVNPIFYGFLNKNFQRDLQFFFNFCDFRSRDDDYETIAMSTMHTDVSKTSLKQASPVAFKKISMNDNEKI

[2] = test system: substance P release in the dorsal horn; details: ref Chen et al., cited from earlier work
Y1 receptor [3] = target: T1, Y1 receptor; format: cell-based; details: with 100 nM NPY; each inhibitor 10 μM; 35 °C, 10 min
Y1 receptor [4] = target: T1, Y1 receptor; test: Y1 receptor internalization induced by capsaicin stimulation of the dorsal root; format: cell-based
Procedure, shortened: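 Rat lumbar (L2-L4) slices, 400 μm, keeping one >8 mm dorsal root; recovered 1 h at 35 °C in aCSF (5 mM KCl). Root sealed with grease into side compartment of aCSF + 1 μM capsaicin, 10 min, while slice superfused at 35 °C; 10 min further superfusion, immersion-fixed, 25 μm cryosections, Y1 antiserum 1:500, confocal. Ipsilateral vs contralateral; repeated-measures 2-way ANOVA, Holm-Sidak.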

[5] = test system: opioid release in spinal cord slices; details: cited from earlier work
[6] = test system: inhibitory interneurons in the dorsal horn; details: four classes of inhibitory interneurons; ref Polgar et al. (2013); cited from earlier work
MOR = details: ref Song and Marvizon, 2003a; cited from earlier work
NK1R = details: compared with endogenous opioids; ref Marvizon et al., 2003b; cited from earlier work
Y1 receptor [7] = target: T1, Y1 receptor; format: cell-based

## O=C(Nc1ncnc2c1ncn2[C@@H]1O[C@@H]2COP(=O)(O)OC2C1O)c1ccccc1 (stereo in doubt) [6-Bnz-cAMP, 6-benzoyl-3′,5′-cyclic monophosphate]
Y1 receptor [1]; 10 nM, 60 min, 35 °C
  Y1 receptor internalization by protein kinase A activator: induced a substantial amount of Y1 receptor internalization
Y1 receptor [1]
  Y1 receptor internalization / NPY release by chemical stimulus, summary: induced Y1 receptor internalization

## Nc1ncnc2c1nc(Br)n2[C@@H]1O[C@@H]2COP(=O)(O)O[C@H]2[C@H]1O [8-Br-cAMP, 8-bromoadenosine-3′,5′-cyclic monophosphate]
[2]; dorsal horn, 2018
  substance P release by cell-permeable cAMP analogs: induce substance P release

## CC(N)C(=O)N1CCCC1C#N (stereo not drawn) [Ala-Pyrr-CN, alanine-pyrrolidine-nitrile]
Y1 receptor [3]
  effect on NPY-induced Y1 receptor internalization: did not significantly increase NPY-induced Y1 receptor internalization

## CC1(C)C(=O)N=C2C1=C(O)C(=O)c1ccccc12 [BVT948, 4-hydroxy-3,3-dimethyl-2H-benz[g]indole-2,5(3H)-dione]
Y1 receptor [1]; 10 μM BVT948 60 min, then 10 μM NMDA + D-serine 2 min, 8 min aCSF
  Y1 receptor internalization after BVT948 preincubation and NMDA+D-Ser: also released NPY
[2]; 2014b, Chen et al., 2010
  substance P release by BVT948: increases substance P release

## N#Cc1cc2[nH]c(=O)c(=O)[nH]c2cc1[N+](=O)[O-] [CNQX]
Y1 receptor [4]; slice superfused with 10 μM CNQX 10 min, 1 μM capsaicin on dorsal root
  effect on dorsal root capsaicin-induced Y1 internalization: blocked; also recorded: eliminated the effect of capsaicin
Y1 receptor [1]; 10 μM CNQX with 1 μM capsaicin, 10 min, whole slice
  effect on capsaicin-induced Y1R internalization: decreased the Y1R internalization induced by capsaicin to near control levels

## [Cl-].[K+] [KCl]
[5]; 30 mM KCl, 2 min, spinal cord slices, ref Chen et al., 2008
  opioid release by KCl: induced abundant opioid release
Y1 receptor [1]; 30 mM KCl 2 min, then 8 min aCSF, 35 °C
  neurons with Y1 receptor internalization, KCl: > 80%
Y1 receptor [1]
  Y1 receptor internalization / NPY release by chemical stimulus, summary: induced Y1 receptor internalization

## COc1cc(CNC(=O)CCCC/C=C/C(C)C)ccc1O [capsaicin]
Y1 receptor [4]; 1 μM capsaicin on dorsal root (side chamber), 10 min
  Y1 receptor internalization by dorsal root capsaicin: induced NPY release; also recorded: evoked substantial Y1 receptor internalization, which was significantly higher than in control slices
[5]; dorsal horn, ref Song and Marvizon, 2003b
  opioid release by capsaicin: not opioid release
Y1 receptor [1]; 1 μM capsaicin, 10 min, whole slice, 35 °C
  neurons with Y1 receptor internalization, capsaicin: approximately 50%
Y1 receptor [1]
  Y1 receptor internalization / NPY release by chemical stimulus, summary: induced Y1 receptor internalization
[6]
  pERK induction: induced pERK only in the galanin and NPY neurons

## Ile-Pro-Ile
Y1 receptor [3]
  effect on NPY-induced Y1 receptor internalization: did not significantly increase NPY-induced Y1 receptor internalization

## Leu-enkephalin
MOR
  reduction by peptidases of potency to induce MOR internalization: two orders of magnitude

## formalin
[6]
  pERK induction: induced pERK only in the galanin and NPY neurons

## substance P
NK1R
  cleavage by peptidases: much less readily

## ω-conotoxin MVIIC
Y1 receptor [7]
  effect on electrically evoked Y1 receptor internalization, ipsilateral: decreased
